This note sets out measurements from ChEMBL document CHEMBL1153201, “Sulfonylureido thiazoles as fructose-1,6-bisphosphatase inhibitors for the treatment of type-2 diabetes” (Bioorg Med Chem Lett, 2010).

Data set [1] can be described thus: Half life in mouse at 4.8 mg/kg. Also noted: dose 4.8 mg/kg. Particulars: in vivo. It is filed as ADME, organism-based. In a few lines: (§1)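 Mouse PK. Oral gavage at 4.8 mg/kg; oral bioavailability derived by reference to an iv bolus of 2.5 mg/kg.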
A short description of data set [2]: Aqueous solubility of the compound. It is filed as physicochemical.
For data set [3], the system named is Mus musculus. Nature of the data set: Antidiabetic activity in C57BLKS db/db mouse assessed as reduction in glucose level at 100 mg/kg, po after 6 hrs relative to control. It is filed as functional. Also noted: scale not given: the % may be the effect or the level left. In short, it runs like this:
(§2)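 Male db/db mice (13 weeks, C57BLKS background), block randomized by blood glucose, fasted 4 h, then given a single oral dose of 100 mg/kg in 0.3% Tween 80 (4 mL/kg); vehicle controls. Tail-tip blood glucose read by handheld meter at 0, 2, 4, 6 h post dose. Expressed as % lowering vs vehicle at the same time point; mixed-model statistics.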

Data set [4] addresses T1, Fructose-1,6-bisphosphatase 1 (Homo sapiens, UniProt P09467).
T1 sequence (P09467 whole entry): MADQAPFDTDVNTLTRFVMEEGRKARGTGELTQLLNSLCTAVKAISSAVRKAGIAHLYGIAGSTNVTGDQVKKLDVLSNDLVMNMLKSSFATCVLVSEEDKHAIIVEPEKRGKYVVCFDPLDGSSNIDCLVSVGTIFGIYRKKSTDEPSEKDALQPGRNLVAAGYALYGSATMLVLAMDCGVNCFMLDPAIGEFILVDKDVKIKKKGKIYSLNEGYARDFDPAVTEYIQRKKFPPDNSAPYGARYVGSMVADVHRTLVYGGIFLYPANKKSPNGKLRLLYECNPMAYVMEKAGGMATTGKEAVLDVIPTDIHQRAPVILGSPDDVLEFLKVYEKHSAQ
Nature of the data set: Inhibition of FBPase in human liver in presence of fructose-2,6-bisphosphate, a substrate site inhibitor.

Data set [5] in a line: Volume of distribution at steady state in mouse at 2.5 mg/kg, iv. Type of data set: ADME, organism-based. Also noted: dose 2.5 mg/kg, route intravenous. Particulars: in vivo, read-out: Vdss. In a few lines: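 Mouse given an iv bolus at 2.5 mg/kg; volume of distribution at steady state derived from plasma PK.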
Data set [6] concerns Mus musculus. Nature of the data set: Antidiabetic activity in C57BLKS db/db mouse assessed as reduction in glucose level at 100 mg/kg, po after 2 hrs relative to control. It is filed as functional. Also noted: scale not given: the % may be the effect or the level left. In short, it runs like this: as §2
Data set [7] has as its system Mus musculus. As to the kind of experiment: Antidiabetic activity in C57BLKS db/db mouse assessed as reduction in glucose level at 100 mg/kg, po after 4 hrs relative to control. It is filed as functional. Also noted: scale not given: the % may be the effect or the level left. In short, it runs like this: as §2
The nature of data set [8]: Intrinsic clearance in mouse microsomes measured per mg of protein. It is filed as ADME, Microsome. In short, it runs like this: (§3)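 Microsomal intrinsic clearance in human or mouse liver microsomes, expressed per mg microsomal protein.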
Data set [9] concerns the target T2, Fructose-1,6-bisphosphatase 1 (Mus musculus, UniProt Q9QXD6).
T2 sequence (Q9QXD6 whole entry): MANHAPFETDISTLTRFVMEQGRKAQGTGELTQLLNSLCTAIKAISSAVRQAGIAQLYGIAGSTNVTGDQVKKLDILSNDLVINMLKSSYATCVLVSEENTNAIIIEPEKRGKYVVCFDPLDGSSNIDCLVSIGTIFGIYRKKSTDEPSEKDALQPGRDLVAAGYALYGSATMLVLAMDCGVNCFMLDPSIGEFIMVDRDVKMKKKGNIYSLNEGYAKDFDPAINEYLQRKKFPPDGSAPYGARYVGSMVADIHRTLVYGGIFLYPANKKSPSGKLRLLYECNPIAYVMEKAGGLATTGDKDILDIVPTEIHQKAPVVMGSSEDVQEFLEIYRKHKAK
As to the kind of experiment: Inhibition of FBPase in mouse liver.

Data set [10] in a line: Permeability across PAMPA membrane. Type of data set: ADME. Particulars: read-out: permeability. A general note: In PAMPA a lipid-coated filter parts donor from acceptor wells.
Data set [11] can be described thus: Ratio of drug level in liver to plasma in mouse. It is filed as ADME, tissue-based. Particulars: liver and plasma.
The subject of data set [12] is Mus musculus. Nature of the data set: Antidiabetic activity in db/db mouse assessed as reduction in glucose level at 100 mg/kg, po after 6 hrs relative to control. Also noted: scale not given: the % may be the effect or the level left. It is filed as functional. In a few lines:
as §2

Data set [13] is described as follows: Oral bioavailability in mouse at 4.8 mg/kg. It is filed as ADME, organism-based. Particulars: in vivo. In a few lines: as §1
Data set [14] concerns the target T1, Fructose-1,6-bisphosphatase 1. Nature of the data set: Inhibition of FBPase in human liver.
Data set [15] in a line: Intrinsic clearance in human microsomes measured per mg of protein. It is filed as ADME, Microsome. In a few lines:
as §3

SMILES strings stand for the structures. Converted amounts (≈) assume the structure as drawn.

Usually half-life stands for the time in which the quantity being followed falls by half. Broadly, the solubility is how much of the substance goes into solution per volume. The IC50 is the midpoint of a concentration-inhibition curve. For orientation: microsomal CLint means the capacity of the preparation to metabolise the compound, expressed as a volume cleared per time. In general, EC50 refers to the midpoint of the concentration-response curve. A word on the Kp: it is tissue or fluid exposure divided by exposure in the circulation. Broadly, the bioavailability is the share of a dose that reaches the circulation, judged against a reference dose that is usually intravenous.

`Cc1cc(S(=O)(=O)NC(=O)Nc2ncc(Br)s2)ccc1-c1ccc(F)nc1`: the half-life in data set [1] is 486 min. In addition, the concentration in solution in data set [2] (solubility) was 465 µg/mL (≈ 987 µM). Besides, the Activity turned out to be 32% in data set [3], 5% in data set [6], 13% in [7] and 32% in data set [12]. For the same compound, the IC50 in [4] was 90 nM; in data set [14], 130 nM. Moreover, the Vd in data set [5] is 0.1 L/kg. For the same compound, the microsomal CLint was determined as 5.1 µL/min/mg in [8] and 11.4 µL/min/mg in [15]. Further, a half-maximal effect in data set [9] (EC50) was put at 10 µM. In addition, the Papp in data set [10] came out at 3.6 ×10⁻⁶ cm/s. For the same compound, the Kp in data set [11] was determined as 0.6. In data set [13], this compound came in with a bioavailability of 70%.
